The source made the active and inactive calls. The rule behind the calls is not given here.
Assays:
Format in all cases: functional, organism-based
Cirsium arvense [1] = assay: Mycoherbicidal activity against Cirsium arvense (Canada thistle) assessed as decrease in length of necrotic lesions at 1 mg/ml by leaf-disk puncture assay
In short: (§1)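 Leaf disk-puncture bioassay on leaves of host and nonhost plants. Compound was applied at 1 mg/mL, and necrosis was read 3 days post-application. Each bioassay was run twice with at least three replicates. Error bars are standard error, and means were compared by Fisher's LSD.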

Trifolium pratense = assay: Mycoherbicidal activity against Trifolium pratense (red clover) assessed as decrease in length of necrotic lesions at 1 mg/ml by leaf-disk puncture assay; in short: as §1
Phleum pratense = assay: Mycoherbicidal activity against Phleum pratense (timothy grass) assessed as decrease in length of necrotic lesions at 1 mg/ml by leaf-disk puncture assay; in short: as §1
Xanthomonas campestris [2] = assay: Antimicrobial activity against Xanthomonas campestris assessed as zone of lysis at 6.25 ug/disk
In short: (§2)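 Paper-disk assay against C. tropicalis, X. campestris and B. subtilis. Standard testing used 50 μg per disk. For concentration dependence, doses ran from 1.5 to 100 μg/disk. Each bioassay was run twice with at least three replicates. Means were compared by Fisher's LSD.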

Chenopodium album = assay: Mycoherbicidal activity against Chenopodium album assessed as decrease in length of necrotic lesions at 1 mg/ml by leaf-disk puncture assay; in short: as §1
Bacillus subtilis [3] = assay: Antimicrobial activity against Bacillus subtilis assessed as zone of lysis at 6.25 ug/disk; in short: as §2
Hordeum vulgare = assay: Mycoherbicidal activity against Hordeum vulgare (barley) assessed as decrease in length of necrotic lesions at 1 mg/ml by leaf-disk puncture assay; in short: as §1
Rumex confertus = assay: Mycoherbicidal activity against Rumex confertus (Asian dock) assessed as decrease in length of necrotic lesions at 1 mg/ml by leaf-disk puncture assay; in short: as §1
Rosa pendulina = assay: Mycoherbicidal activity against Rosa pendulina assessed as decrease in length of necrotic lesions at 1 mg/ml by leaf-disk puncture assay; in short: as §1
Candida tropicalis [4] = assay: Antimicrobial activity against Candida tropicalis assessed as growth inhibition at 6.25 ug/disk; in short: as §2
Sonchus arvensis = assay: Mycoherbicidal activity against Sonchus arvensis (field sow-thistle) assessed as decrease in length of necrotic lesions at 1 mg/ml by leaf-disk puncture assay; in short: as §1
Cannabis sativa = assay: Mycoherbicidal activity against Cannabis sativa (hemp) assessed as decrease in length of necrotic lesions at 1 mg/ml by leaf disk puncture assay; in short: as §1
Taraxacum officinale = assay: Mycoherbicidal activity against Taraxacum officinale (dandelion) assessed as decrease in length of necrotic lesions at 1 mg/ml by leaf-disk puncture assay; in short: as §1
Elymus repens [5] = assay: Mycoherbicidal activity against Elymus repens (couch grass) assessed as decrease in length of necrotic lesions at 0.5 mg/ml by leaf-disk puncture assay
In short: (§3)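 Dose-response leaf disk-puncture on E. repens and C. arvense leaves. Concentrations ran from 0.06 to 2 mg/mL (0.6-20 μg/disk), and necrotic symptoms were scored 2 days post-application. Each bioassay was run twice with at least three replicates. Means were compared by Fisher's LSD.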

Elymus repens [6] = assay: Mycoherbicidal activity against Elymus repens (couch grass) assessed as decrease in length of necrotic lesions at 1 mg/ml by leaf-disk puncture assay; in short: as §1
Cirsium arvense [7] = assay: Mycoherbicidal activity against Cirsium arvense (Canada thistle) assessed as decrease in length of necrotic lesions at 0.5 mg/ml by leaf-disk puncture assay; in short: as §3
Xanthomonas campestris [8] = assay: Antimicrobial activity against Xanthomonas campestris assessed as zone of lysis at 50 ug/disk; in short: as §2
Bacillus subtilis [9] = assay: Antimicrobial activity against Bacillus subtilis assessed as zone of lysis at 50 ug/disk; in short: as §2
Candida tropicalis [10] = assay: Antimicrobial activity against Candida tropicalis assessed as growth inhibition at 50 ug/disk; in short: as §2

Q: For C=C1[C@H](C)[C@](C)(O)O[C@]12OC(=O)C=C2OC, which Activity (Cirsium arvense [1]) is on record?
A: Its Activity is “Active”.

Q: And the Activity (Trifolium pratense)?
A: The Activity was “Active”.

Q: What about the Activity (Phleum pratense) of the same compound?
A: Its Activity is “Active”.

Q: And the Activity (Xanthomonas campestris [2])?
A: The Activity was “Active”.

Q: And the Activity (Chenopodium album)?
A: The Activity was “Active”.

Q: What about the Activity (Bacillus subtilis [3]) of the same compound?
A: The Activity was “Active”.

Q: What about the Activity (Hordeum vulgare) of the same compound?
A: The Activity was “Active”.

Q: What about the Activity (Rumex confertus) of the same compound?
A: Its Activity is “Active”.

Q: And the Activity (Rosa pendulina)?
A: Its Activity is “Active”.

Q: What about the “growth inhibition (GI)” value (Candida tropicalis [4]) of the same compound?
A: Its value is “Active”.

Q: What about the Activity (Sonchus arvensis) of the same compound?
A: The Activity was “Active”.

Q: What about the Activity (Cannabis sativa) of the same compound?
A: The Activity was “inactive”.

Q: And the Activity (Taraxacum officinale)?
A: Its Activity is “Active”.

Q: And the Activity (Elymus repens [5])?
A: Its Activity is “Active”.

Q: And the Activity (Elymus repens [6])?
A: The Activity was “Active”.

Q: And the Activity (Cirsium arvense [7])?
A: Its Activity is “Active”.

Q: Which results are given for COC1=CC(=O)O/C1=C(/COC(C)=O)C(C)C(C)=O (stereo unspecified)?
A: Activity (Xanthomonas campestris [8]): Active; Activity (Bacillus subtilis [9]): Active; Activity (Elymus repens [6]): Active

Q: For COC1=CC(=O)O/C1=C(\COC(C)=O)C(C)C(C)=O (stereo unspecified), which Activity (Cirsium arvense [1]) is on record?
A: Its Activity is “Active”.

Q: And the Activity (Elymus repens [6])?
A: The Activity was “Active”.

Q: For C=C1[C@H](C)[C@](C)(OC)O[C@]12OC(=O)C=C2OC, which Activity (Cirsium arvense [1]) is on record?
A: Its Activity is “Active”.

Q: What about the “growth inhibition (GI)” value (Candida tropicalis [10]) of the same compound?
A: The value was “Active”.

Q: What about the Activity (Xanthomonas campestris [8]) of the same compound?
A: Its Activity is “Active”.

Q: What about the Activity (Bacillus subtilis [9]) of the same compound?
A: Its Activity is “Active”.

Q: What about the Activity (Elymus repens [6]) of the same compound?
A: The Activity was “Active”.

Q: How did the Activity (Cirsium arvense [1]) turn out when C=C(C(C)C(C)=O)C1(OC(C)=O)OC(=O)C=C1OC (stereo unspecified) was run?
A: The Activity was “Active”.

Q: And the Activity (Xanthomonas campestris [8])?
A: The Activity was “Active”.

Q: What about the Activity (Bacillus subtilis [9]) of the same compound?
A: The Activity was “Active”.

Q: What about the Activity (Elymus repens [6]) of the same compound?
A: The Activity was “Active”.

Q: With C=C(C(=O)/C(=C\C(=O)OC)OC)C(C)C(C)=O (stereo unspecified) as the compound, how does the Activity (Cirsium arvense [1]) read?
A: The Activity was “Active”.

From ChEMBL document CHEMBL3045352, “Papyracillic acid, a phytotoxic 1,6-dioxaspiro[4,4]nonene produced by Ascochyta agropyrina Var. nana, a potential mycoherbicide for Elytrigia repens biocontrol” (J Agric Food Chem, 2009)
